Where “and” joins values, the source holds several entries; their conditions need not be identical. Equal values may be shown once. Read-outs that look alike come from different tables or passages of the source.
How the values were obtained:
[1] = system: Caco-2 cell monolayers; assay: Caco-2 cell permeability; format: in vitro ADME; conditions: both directions
[2] = metabolic stability in liver microsomes; format: in vitro ADME; conditions: mouse
[3] = target: Human DHODH (Homo sapiens, UniProt Q02127); assay: DHODH inhibition, DCIP-based assay; format: biochemical
[4] = target: Rabbit DHODH (Oryctolagus cuniculus, UniProt G1SWF3); assay: DHODH inhibition, DCIP-based assay; format: biochemical
[5] = system: P. falciparum field isolates; assay: P. falciparum clinical isolates; format: cell-based; conditions: Plasmodium falciparum, 72 h, read-out: unbound EC50
[6] = system: D10w/yDHODH P. falciparum cell line; assay: growth inhibition of transgenic P. falciparum expressing yeast DHODH; format: cell-based
How it was run: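 D10 parasites transfected with yeast DHODH were grown in human erythrocytes in RPMI 1640 with 0.5% Albumax II. EC50 came from a 72 h dose–response growth assay read by SYBR Green DNA fluorescence.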

[7] = system: Ames tester strains; assay: GLP Ames 5 strain test; conditions: with and without metabolic activation
[8] = target: P. falciparum DHODH (Plasmodium falciparum, UniProt Q08210); assay: DHODH inhibition, DCIP-based spectrophotometric steady-state assay; format: biochemical
[9] = target: CYP2C9 (Homo sapiens, UniProt P11712); assay: reversible cytochrome P450 inhibition; format: in vitro ADME
How it was run: (§1)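 Reversible inhibition of human CYP isoforms tested with isoform-specific probe substrates. Time-dependent (mechanism-based) inhibition was also assessed.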

[10] = system: CYP isoforms; assay: cytochrome P450 inhibition, other isoforms and time-dependent inhibition; format: in vitro ADME; conditions: 20 μM
How it was run: as §1

[11] = system: CYP isoforms (all isoforms tested); assay: as above; format: in vitro ADME
How it was run: as §1

[12] = physchem; format: physicochemical
[13] = pharmacokinetics after IV and oral dosing; format: in vivo, dogs; conditions: dog, plasma, 1 mg/kg
How it was run: (§2)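 Single IV and oral doses were given. Mice and rats received about 2 mg/kg IV and 5–50 mg/kg orally, with blood sampled over 30–48 h from 2 mice per time point or 2 rats. Dogs received 1 mg/kg by each route (n=3). Plasma was separated by centrifugation and assayed by LC/MS, and parameters were derived non-compartmentally.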

[14] = system: P. falciparum 3D7; assay: whole cell P. falciparum 3D7 blood stage 72 h assay, albumax media; format: cell-based; conditions: for EC50: Plasmodium falciparum, 3D7, 72 h
[15] = target: Ca_1.2 channel (Homo sapiens, UniProt Q13936); assay: Ca_1.2 channel assay; format: cell-based
How it was run: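 Channel activity measured by IonWorks automated patch-clamp electrophysiology at a contract lab.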

[16] = stability in plasma and blood; format: in vitro ADME; conditions: plasma 37°C over 5 h; blood over 4 h
[17] = target: Dog DHODH (Canis lupus familiaris, UniProt A0A8I3MWX2); assay: DHODH inhibition, DCIP-based assay; format: biochemical
[18] = target: P. berghei DHODH (PbDHODH) (Plasmodium berghei, UniProt A0A509AEH5); assay: DHODH inhibition, DCIP-based assay; format: biochemical
[19] = pharmacokinetics after IV and oral dosing; format: in vivo, rats
How it was run: as §2

[20] = metabolic stability in liver microsomes; format: in vitro ADME; conditions: rat
[21] = rat 7-day exploratory toxicity study; format: in vivo; conditions: rat 7-day exploratory toxicity study (data not shown)
[22] = kinetic solubility in pH 6.5 buffer; format: physicochemical; conditions: aqueous buffer pH 6.5, pH 6.5
[23] = system: P. falciparum field isolates; assay: ex vivo 48 h schizont maturation assay; format: cell-based; conditions: Plasmodium falciparum, read-out: unbound EC50
How it was run: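 Field isolates came from patients at malaria clinics in Timika, Papua, Indonesia, and were tested in a 48 h schizont maturation assay adapted from the WHO microtest at 2% hematocrit. P. falciparum was run in RPMI 1640 with 10% AB+ human serum. P. vivax was run in McCoy's 5A with 20% AB+ human serum.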

[24] = solubility by equilibration in physiologically-relevant media; format: physicochemical
[25] = target: hERG channel (Homo sapiens, UniProt Q12809); assay: hERG channel patch clamp; format: cell-based; conditions: for IC50: hERG IC50, partial dose response curve
How it was run: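 hERG current measured by IonWorks automated patch-clamp electrophysiology at a contract lab. Top concentration tested was 33 μM.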

[26] = target: Rat DHODH (Rattus norvegicus, UniProt Q63707); assay: DHODH inhibition, DCIP-based assay; format: biochemical
[27] = incubation in cryopreserved hepatocytes; format: in vitro ADME, human; conditions: 10 μM over 120 minutes
How it was run: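 Human cryopreserved hepatocytes at 1 × 10^6 cells/mL were incubated with test compound at 10 μM. Metabolites were assigned by accurate mass measurement.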

[28] = target: P. vivax DHODH (Plasmodium vivax, UniProt A5K1N1); assay: DHODH inhibition, DCIP-based assay; format: biochemical
[29] = system: P. falciparum Pf3D7^0087/N9; assay: P. falciparum SCID mouse efficacy model; format: in vivo
[30] = P. falciparum SCID mouse efficacy model; format: in vivo; conditions: NOD-scid IL-2Rγnull (NSG), mouse, blood, oral
[31] = metabolic stability in liver microsomes; format: in vitro ADME; conditions: human
[32] = metabolic stability in liver microsomes; format: in vitro ADME; conditions: dog

hERG channel, sequence (Q12809 whole entry): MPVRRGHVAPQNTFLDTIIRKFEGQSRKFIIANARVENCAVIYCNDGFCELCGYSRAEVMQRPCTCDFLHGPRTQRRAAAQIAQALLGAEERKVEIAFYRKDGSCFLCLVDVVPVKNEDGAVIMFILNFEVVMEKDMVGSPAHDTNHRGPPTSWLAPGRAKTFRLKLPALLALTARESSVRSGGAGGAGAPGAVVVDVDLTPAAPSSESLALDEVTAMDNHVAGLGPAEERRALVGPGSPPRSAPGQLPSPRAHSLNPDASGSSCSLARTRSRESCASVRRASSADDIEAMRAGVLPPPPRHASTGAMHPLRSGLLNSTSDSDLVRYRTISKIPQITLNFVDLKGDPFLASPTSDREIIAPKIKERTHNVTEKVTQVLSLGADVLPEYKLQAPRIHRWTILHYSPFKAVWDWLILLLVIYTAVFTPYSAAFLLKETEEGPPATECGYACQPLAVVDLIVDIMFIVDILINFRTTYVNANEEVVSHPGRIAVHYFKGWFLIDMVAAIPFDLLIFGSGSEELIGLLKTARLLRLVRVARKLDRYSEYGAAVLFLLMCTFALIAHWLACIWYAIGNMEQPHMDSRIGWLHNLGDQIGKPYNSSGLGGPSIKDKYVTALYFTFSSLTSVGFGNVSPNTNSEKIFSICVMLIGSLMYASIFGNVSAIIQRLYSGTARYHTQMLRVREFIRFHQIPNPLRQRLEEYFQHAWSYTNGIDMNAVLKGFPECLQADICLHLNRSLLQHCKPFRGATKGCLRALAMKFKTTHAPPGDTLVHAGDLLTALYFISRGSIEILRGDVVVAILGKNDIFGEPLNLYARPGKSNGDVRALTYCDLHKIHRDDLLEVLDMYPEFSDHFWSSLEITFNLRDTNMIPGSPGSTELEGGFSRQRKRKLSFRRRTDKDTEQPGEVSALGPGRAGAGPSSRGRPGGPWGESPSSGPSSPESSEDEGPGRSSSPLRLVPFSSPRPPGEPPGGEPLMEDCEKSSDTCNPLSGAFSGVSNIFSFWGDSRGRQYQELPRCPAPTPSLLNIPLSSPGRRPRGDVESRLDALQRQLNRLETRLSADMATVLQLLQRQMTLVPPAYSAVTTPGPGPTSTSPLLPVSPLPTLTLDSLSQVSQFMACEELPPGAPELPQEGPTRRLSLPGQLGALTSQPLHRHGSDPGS
P. vivax DHODH, sequence (A5K1N1 160-572): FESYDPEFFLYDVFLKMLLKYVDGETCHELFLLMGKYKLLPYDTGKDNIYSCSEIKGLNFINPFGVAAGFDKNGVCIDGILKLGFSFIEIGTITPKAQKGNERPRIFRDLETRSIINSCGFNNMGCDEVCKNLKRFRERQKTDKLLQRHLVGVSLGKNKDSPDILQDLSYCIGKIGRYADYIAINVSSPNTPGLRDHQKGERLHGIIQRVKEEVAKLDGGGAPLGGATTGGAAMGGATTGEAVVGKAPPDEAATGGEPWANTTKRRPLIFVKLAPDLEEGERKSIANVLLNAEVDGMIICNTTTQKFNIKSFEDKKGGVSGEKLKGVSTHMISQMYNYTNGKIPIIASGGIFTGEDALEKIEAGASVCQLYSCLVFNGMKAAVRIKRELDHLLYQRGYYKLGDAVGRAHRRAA
Rat DHODH, sequence (Q63707 whole entry): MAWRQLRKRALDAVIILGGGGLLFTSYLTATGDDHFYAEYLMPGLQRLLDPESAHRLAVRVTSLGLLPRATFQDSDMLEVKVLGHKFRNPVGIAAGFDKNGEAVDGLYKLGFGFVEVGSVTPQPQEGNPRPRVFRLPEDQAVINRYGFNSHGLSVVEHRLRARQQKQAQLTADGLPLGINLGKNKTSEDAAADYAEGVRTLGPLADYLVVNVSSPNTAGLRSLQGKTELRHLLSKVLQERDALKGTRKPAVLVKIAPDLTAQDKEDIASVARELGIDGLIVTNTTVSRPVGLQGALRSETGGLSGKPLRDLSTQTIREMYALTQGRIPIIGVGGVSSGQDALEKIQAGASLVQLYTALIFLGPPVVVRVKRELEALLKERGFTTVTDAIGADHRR
Dog DHODH, sequence (A0A8I3MWX2 1-406): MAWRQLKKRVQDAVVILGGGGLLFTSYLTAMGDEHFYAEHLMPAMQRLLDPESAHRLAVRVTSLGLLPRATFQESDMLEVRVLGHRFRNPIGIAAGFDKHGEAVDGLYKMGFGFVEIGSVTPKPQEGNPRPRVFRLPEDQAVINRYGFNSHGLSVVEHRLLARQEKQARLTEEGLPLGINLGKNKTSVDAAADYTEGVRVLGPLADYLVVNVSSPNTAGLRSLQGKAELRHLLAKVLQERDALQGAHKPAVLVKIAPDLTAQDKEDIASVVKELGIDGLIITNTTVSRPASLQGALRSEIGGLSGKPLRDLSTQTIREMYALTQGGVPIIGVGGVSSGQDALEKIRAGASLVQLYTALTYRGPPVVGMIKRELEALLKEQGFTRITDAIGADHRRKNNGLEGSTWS
P. berghei DHODH (PbDHODH), sequence (A0A509AEH5 132-517): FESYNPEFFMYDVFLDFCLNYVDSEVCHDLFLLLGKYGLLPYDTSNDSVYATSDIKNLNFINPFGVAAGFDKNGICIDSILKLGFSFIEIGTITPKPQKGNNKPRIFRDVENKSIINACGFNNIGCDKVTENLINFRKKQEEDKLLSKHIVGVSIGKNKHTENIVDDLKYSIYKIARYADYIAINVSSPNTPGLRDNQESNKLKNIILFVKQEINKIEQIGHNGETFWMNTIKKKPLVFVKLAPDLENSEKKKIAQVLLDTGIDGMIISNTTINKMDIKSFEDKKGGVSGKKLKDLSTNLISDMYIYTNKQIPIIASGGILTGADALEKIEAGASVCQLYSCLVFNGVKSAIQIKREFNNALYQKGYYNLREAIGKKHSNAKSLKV
Rabbit DHODH, sequence (G1SWF3 1-395): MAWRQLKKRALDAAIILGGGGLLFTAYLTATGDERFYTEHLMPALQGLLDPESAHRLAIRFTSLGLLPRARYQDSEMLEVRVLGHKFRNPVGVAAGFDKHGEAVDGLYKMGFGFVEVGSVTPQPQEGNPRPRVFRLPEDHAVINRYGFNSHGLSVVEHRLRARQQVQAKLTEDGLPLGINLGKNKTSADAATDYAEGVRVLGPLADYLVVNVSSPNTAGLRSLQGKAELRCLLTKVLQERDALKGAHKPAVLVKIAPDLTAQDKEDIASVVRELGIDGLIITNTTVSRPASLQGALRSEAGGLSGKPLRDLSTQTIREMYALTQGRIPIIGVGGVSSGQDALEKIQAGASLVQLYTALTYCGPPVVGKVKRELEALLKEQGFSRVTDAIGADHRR
P. falciparum DHODH, sequence (Q08210 158-569 limits assumed): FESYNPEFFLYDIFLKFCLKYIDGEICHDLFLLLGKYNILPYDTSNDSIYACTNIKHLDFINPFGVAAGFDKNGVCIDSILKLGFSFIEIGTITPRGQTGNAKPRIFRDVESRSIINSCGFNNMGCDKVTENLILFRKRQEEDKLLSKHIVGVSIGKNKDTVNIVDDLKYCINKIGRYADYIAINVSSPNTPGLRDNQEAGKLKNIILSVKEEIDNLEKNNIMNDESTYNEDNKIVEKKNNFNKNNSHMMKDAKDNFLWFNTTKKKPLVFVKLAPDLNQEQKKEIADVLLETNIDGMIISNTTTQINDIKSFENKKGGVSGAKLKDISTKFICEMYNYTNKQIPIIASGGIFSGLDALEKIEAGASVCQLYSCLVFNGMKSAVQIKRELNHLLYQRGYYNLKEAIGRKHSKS
Human DHODH, sequence (Q02127 whole entry): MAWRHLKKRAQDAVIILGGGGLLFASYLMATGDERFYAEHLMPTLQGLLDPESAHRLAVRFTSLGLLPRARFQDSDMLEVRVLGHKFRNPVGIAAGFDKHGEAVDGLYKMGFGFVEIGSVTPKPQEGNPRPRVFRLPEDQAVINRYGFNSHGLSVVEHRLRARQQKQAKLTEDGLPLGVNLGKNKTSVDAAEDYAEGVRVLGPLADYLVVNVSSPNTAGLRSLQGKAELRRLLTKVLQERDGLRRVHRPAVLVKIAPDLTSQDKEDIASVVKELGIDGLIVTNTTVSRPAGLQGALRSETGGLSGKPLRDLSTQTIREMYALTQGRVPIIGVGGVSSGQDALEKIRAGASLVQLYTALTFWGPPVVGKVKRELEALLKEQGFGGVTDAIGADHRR
CYP2C9, sequence (P11712 whole entry, canonical isoform): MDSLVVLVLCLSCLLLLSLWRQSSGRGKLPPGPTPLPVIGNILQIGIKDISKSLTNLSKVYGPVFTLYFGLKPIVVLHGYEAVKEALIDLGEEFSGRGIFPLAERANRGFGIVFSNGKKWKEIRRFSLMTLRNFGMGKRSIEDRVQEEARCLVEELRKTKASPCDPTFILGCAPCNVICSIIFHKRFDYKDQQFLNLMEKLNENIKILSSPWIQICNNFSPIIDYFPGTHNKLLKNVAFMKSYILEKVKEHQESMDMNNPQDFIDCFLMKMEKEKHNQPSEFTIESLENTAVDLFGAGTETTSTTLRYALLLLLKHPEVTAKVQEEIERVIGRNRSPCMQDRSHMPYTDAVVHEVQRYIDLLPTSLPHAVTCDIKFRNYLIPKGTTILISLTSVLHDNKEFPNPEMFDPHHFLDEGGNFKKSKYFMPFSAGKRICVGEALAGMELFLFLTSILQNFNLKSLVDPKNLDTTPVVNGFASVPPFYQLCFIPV

With `Cc1cc(Nc2ccc(C(F)(F)F)nc2)n2nc(C(C)(F)F)nc2n1` [DSM421, 2-(1,1-Difluoroethyl)-5-methyl-N-(6-(trifluoromethyl)pyridin-3-yl)-[1,2,4]triazolo[1,5-a]pyrimidin-7-amine] the “permeability across Caco-2 cell monolayers” value [1] was “high in both directions with no evidence for significant efflux”, the microsomal CLint at 1 μM [2] was < 7 µL/min/mg and the IC50 [3] was > 100 µM. The IC50 [4] was > 100 µM, the EC50 [5] was 12 nM and the “inhibition of D10w/yDHODH line” value [6] was “did not inhibit this line”. For the same molecule, the EC50 ([6]; read-out: EC50 on D10 cells transfected with yeast DHODH) was > 10 µM, the “GLP Ames 5 strain test result” value [7] was “no obvious cytotoxicity in any tester strain at any tested dose level” and the IC50 [8] was 53 nM. For the same molecule, the inhibition at 20 µM [9] was 22%, the “inhibition of the other CYP isoforms” value [10] was “no measurable inhibition” and the IC50 [11] was > 20 µM. For the same molecule, the logD ([12]; pH 7.4, measured Log D7.4, text (Table S6)) was 2.36, the “measured Log D7.4” value ([12]; text (Table S6)) was 2.4 and the half-life [13] was 900 to 1080 min. For the same molecule, the CLint scaled ([13]; intravenous) was 4.5 mL/min/kg, the Vd ([13]; iv) was 0.8 L/kg and the clearance ([13]; iv) was 0.5 mL/min/kg. The Tmax ([13]; po) was 4 h, the bioavailability ([13]; po) was ~100% and the “fold less potent than DSM265 against P. falciparum 3D7 parasites” value [14] was 3 fold. The “fold lower intrinsic potency than DSM265 based on unbound concentrations” value ([14]; 48 and 72 h in vitro assays) was 10 fold, the EC50 ([14]; read-out: Pf3D7 EC50) was 14 nM and the EC50 ([14]; read-out: unbound EC50) was 7 nM. The “activity on Ca_1.2 channel” value [15] was “no activity”, the “stability in plasma and blood” value [16] was “stable” and the IC50 [17] was 35 µM. The “fold reduction of inhibitory activity in comparison to DSM265” value ([17]; dog enzyme) was 2.2 fold, the IC50 [18] was 5 µM and the “fold less active against PbDHODH than PfDHODH” value [18] was 100 fold. It also gave a half-life ([19]; rat, plasma) of ~300 min, a Vd ([19]; rat, plasma, iv, 2 mg/kg) of 0.8 L/kg and a clearance ([19]; rat, plasma, iv, 2 mg/kg) of 2.4 mL/min/kg. The Tmax ([19]; rat, plasma, po) was 1.8 to 7.5 h, the bioavailability ([19]; rat, plasma, po, 4.3 mg/kg) was ~80% and the “fold increase of plasma AUC” value ([19]; rats, oral 4.3 to 53.7 mg/kg, for a 12-fold increase in dose) was 31 fold. For the same molecule, the microsomal CLint at 1 μM [20] was < 7 µL/min/mg, the tolerability [21] was “well tolerated” and the solubility kinetic [22] was > 100 µg/mL. The EC50 [23] was 23 nM, the “fold more soluble than DSM265” value [24] was 6-80 fold and the “concentration giving 20% hERG inhibition” value [25] was ~ 10 μM and 3.6 μg/mL. The IC50 [25] was 26.2 µM, the IC50 ([25]; maximum concentration 33 μM) was 26.2 µM and the IC50 [26] was 22 µM. The “fold reduction of inhibitory activity in comparison to DSM265” value ([26]; rodent (rat) enzyme) was 10 fold, the “degradation in human hepatocyte incubations” value [27] was “minimal degradation” and the IC50 [28] was 94 nM. For the same molecule, the “fold lower activity (higher IC50) on P. vivax DHODH than PfDHODH” value [28] was 2 fold, the tolerability ([29]; SCID mice, oral QD 4 days) was “well tolerated and no adverse reactions were noted” and the “Cav at ED90” value ([29]; blood) was 0.53 µg/mL. For the same molecule, the “Cmin at 5 mg/kg/day” value ([29]; blood) was 0.33 µg/mL, the “Cmin at ED90” value ([29]; blood) was 0.1 µg/mL and the “ED90 24 h after the last dose” value ([29]; oral QD for 4 days) was 2.6 mg/kg/day. The “dose giving maximum parasite killing” value ([29]; oral QD for 4 days) was ≥ 5 mg/kg/day, the AUC(0-t) ([30]; 2.6 mg/kg/day) was 12900 ng·h/mL and the AUC(0-t) ([30]; 5 mg/kg/day) was 30800 ng·h/mL. For the same molecule, the microsomal CLint at 1 μM [31] was < 7 µL/min/mg and the microsomal CLint at 1 μM [32] was < 7 µL/min/mg.

Source: publication PMC5148661 (ACS infectious diseases, 2016)
